What all share (format): functional
The test system of assay [1] is Litomosoides carinii. Briefly: Antifilarial activity (percent reduction of live Litomosoides carinii at necropsy relative to controls) was evaluated at dose of 100 mg/kg/day administered subcutaneously. The note with it: route subcutaneous. Put shortly:
(§1)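 Male jirds (Meriones unguiculatus) carrying adult Brugia pahangi and Litomosoides carinii. Infection was by intraperitoneal inoculation of 24-25 L. carinii larvae 76–133 days before treatment, followed by 49-50 immature B. pahangi. Dosing was daily for 5 days. Necropsy was 55–70 days after the first dose, with a search of the pleural and peritoneal cavities. Live adult worms were scored as % reduction versus controls, usually averaged over 3 animals.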

The test system of assay [2] is Brugia pahangi. The experiment in a line: Antifilarial activity (percent reduction of live Brugia pahangi at necropsy relative to controls) was evaluated at dose of 100 mg/kg/day administered subcutaneously. The note with it: route subcutaneous. The procedure, abridged:
as §1

Assay [3] has as its system Brugia pahangi. Briefly: Antifilarial activity (percent reduction of live Brugia pahangi at necropsy relative to controls) was evaluated at dose of 6.25 mg/kg/day administered subcutaneously. The note with it: route subcutaneous. Put shortly: as §1
The subject of assay [4] is Litomosoides carinii. Briefly: Antifilarial activity (percent reduction of live Litomosoides carinii at necropsy relative to controls) was evaluated at dose of 6.25 mg/kg/day administered subcutaneously. The note with it: route subcutaneous. The procedure, abridged:
as §1

Assay [5] deals with Litomosoides carinii. Briefly: Antifilarial activity (percent reduction of live Litomosoides carinii at necropsy relative to controls) was evaluated at dose of 25 mg/kg/day administered subcutaneously. The following applies: route subcutaneous. Put shortly: as §1
Assay [6] relates to Brugia pahangi. The experiment in a line: Antifilarial activity (percent reduction of live Brugia pahangi at necropsy relative to controls) was evaluated at dose of 25 mg/kg/day administered subcutaneously. The following applies: route subcutaneous. The procedure, abridged: as §1
For assay [7], the system named is Litomosoides carinii. Briefly: Antifilarial activity (percent reduction of live Litomosoides carinii at necropsy relative to controls) was evaluated at dose of 1.56 mg/kg/day administered subcutaneously. The following applies: route subcutaneous. The procedure, abridged: as §1
For assay [8], the system named is Brugia pahangi. Briefly: Antifilarial activity (percent reduction of live Brugia pahangi at necropsy relative to controls) was evaluated at dose of 1.56 mg/kg/day administered subcutaneously. The note with it: route subcutaneous. Put shortly: as §1
The subject of assay [9] is Litomosoides carinii. The experiment in a line: Antifilarial activity (percent reduction of live Litomosoides carinii at necropsy relative to controls) was evaluated at dose of 100 mg/kg/day administered perorally. The following applies: route oral; in the assay text read “25 mg/kg/day” for “100 mg/kg/day”. The procedure, abridged:
as §1

Structures are written as SMILES.

For `CCCNC(=O)Nc1nc2cc(C(=O)c3ccccc3)ccc2[nH]1`, the Reduction in assay [1] and in [2] was 0% throughout.
Regarding `CN1CCN(C(=O)Nc2nc3cc(C(=O)c4ccccc4)ccc3[nH]2)CC1`, the Reduction in [1] and in assay [2] was 0% each time.
As to `O=C(NCCO)Nc1nc2cc(C(=O)c3ccccc3)ccc2[nH]1`, the values for the Reduction in assay [1] and in [2] were 20% and 15%, respectively.
On to `O=C(Nc1ccc(Cl)c(Cl)c1)Nc1nc2cc(C(=O)c3ccccc3)ccc2[nH]1`, for which the Reduction stood at 9% in assay [1] and 0% in [2].
With `CN(C)C(=O)Nc1nc2cc(C(=O)c3ccccc3)ccc2[nH]1`, the Reduction in assay [1] came to 100%; in [3], 0%; in [4] it was 61%; in assay [5], 87%; in assay [6], 0%; in [2], 100%.
On to `O=C(Nc1ccc(F)cc1)Nc1nc2cc(C(=O)c3ccccc3)ccc2[nH]1`, for which the results for the Reduction in assay [1] and in [2] were 66% and 6%, respectively.
With `O=C(Nc1nc2cc(C(=O)c3ccccc3)ccc2[nH]1)Nc1ccccc1[N+](=O)[O-]`, the Reduction in assay [1] is reported as 0%; in [2], 6%.
As for `Cc1ccc(NC(=O)Nc2nc3cc(C(=O)c4ccccc4)ccc3[nH]2)cc1`, the results for the Reduction in assay [1] and in [2] were 27% and 0%, respectively.
In the same order, the values of `Cc1cccc(NC(=O)Nc2nc3cc(C(=O)c4ccccc4)ccc3[nH]2)c1` are 0% and 0%.
Consider `O=C(Nc1ccc([N+](=O)[O-])cc1)Nc1nc2cc(C(=O)c3ccccc3)ccc2[nH]1`, for which the Reduction is on record as 0% in assay [1] and 9% in assay [2].
For `O=C(Nc1nc2cc(C(=O)c3ccccc3)ccc2[nH]1)Nc1ccccc1F`, the Reduction in [1] and in [2] was 0% in each case.
`O=C(Nc1cccc([N+](=O)[O-])c1)Nc1nc2cc(C(=O)c3ccccc3)ccc2[nH]1`: the Reduction is listed as 32% in assay [1] and 0% in assay [2].
Consider `O=C(Nc1ccccc1)Nc1nc2cc(C(=O)c3ccccc3)ccc2[nH]1`, for which the Reduction came to 66% in assay [1] and 0% in [2].
Consider `COC(=O)Nc1nc2cc(C(=O)c3ccccc3)ccc2[nH]1` [MEBENDAZOLE], for which the Reduction came to 97% in assay [7]; 100% in assay [3]; 100% in [4]; 100% in [5]; 100% in assay [6]; 12.5% in [8].
With `Cc1ccc(C(=O)Nc2ccc(S(=O)(=O)O)c3cc(S(=O)(=O)O)cc(S(=O)(=O)O)c23)cc1NC(=O)c1cccc(NC(=O)Nc2cccc(C(=O)Nc3cc(C(=O)Nc4ccc(S(=O)(=O)O)c5cc(S(=O)(=O)O)cc(S(=O)(=O)O)c45)ccc3C)c2)c1` [SURAMIN], the Reduction in assay [9] came out at 71%.

The record behind these values is ChEMBL document CHEMBL1122690, “Synthesis of potential antifilarial agents. 1-(5-Benzoylbenzimidazol-2-yl)-3-alkyl- and -arylureas” (1984).
